# Results from different studies.
# XDH: Xanthine dehydrogenase/oxidase (XDH, Bos taurus, UniProt P80457)
# Adra1b: Alpha-1B adrenergic receptor (Adra1b, Rattus norvegicus, UniProt P15823)
# NT5E: 5'-nucleotidase (NT5E, Homo sapiens, UniProt P21589)
SMILES,target,test,setting,inhibition [%]
Oc1ncnc2[nH]ncc12,XDH,"enzyme activity, inhibitor",25 µg/mL,> 90
O=C(NS(=O)(=O)c1ccccc1)c1cc2ccccc2n1Cc1ccc(C2CC2)c2ccccc12,XDH,"enzyme activity, inhibitor, absorbance",10 µM,2.49
NC/C(=C\F)COc1cccc(Cn2c(=S)[nH]c(=O)c3[nH]cnc32)c1,Adra1b,"ligand displacement, radioligand",10 µM,< 50
Cc1cccc(NC(=O)c2sc3nc(C)cc(C)c3c2N)n1,NT5E,"enzyme activity, inhibitor",10 µM,-21
O=C(O)/C=C/c1nccc2c3ccccc3n(Cc3ccc(Br)c4ccccc34)c12,XDH,"enzyme activity, inhibitor, absorbance",10 µM,17.8
N#Cc1c(C(F)(F)F)cc(-c2ccccc2)nc1SCC(=O)Nc1ccccc1,NT5E,"enzyme activity, inhibitor",10 µM,16
O=C(O[C@@H]1COC(=O)c2cc(O)c(O)c(O)c2-c2c(cc(O)c(O)c2O)C(=O)O[C@H]1[C@@H]1OC(=O)c2cc(O)c(O)c(O)c2-c2c(O)c(O)c(O)c3c2C(=O)O[C@H]1[C@@H]3O)c1cc(O)c(O)c(O)c1,XDH,"enzyme activity, inhibitor",25 µg/mL,29.8
COCCOCCOCCNC(=O)c1sc2nc(-c3ccccc3)cc(C(F)(F)F)c2c1N,NT5E,"enzyme activity, inhibitor",10 µM,-9
CCN1/C(=C/C(C)=O)Sc2ccc(F)cc21,Adra1b,"ligand displacement, radioligand",10 µM,4.13
C#Cc1cc(-c2cc(Nc3nc(N[C@@H](C)c4ccc(F)cn4)ncc3Cl)n[nH]2)ccc1C=O,"Mitogen-activated protein kinase kinase kinase kinase 5 (MAP4K5, Homo sapiens, UniProt Q9Y4K4)","enzyme activity, inhibitor",0.2 µM,92
Cc1cc(O)c(-c2ccc([C@@H](C)CN(C)C)cc2)c2c1[nH]c(=O)c1sccc12,"Cyclin-dependent kinase 13 (CDK13, Homo sapiens, UniProt Q14004)","enzyme activity, inhibitor",0.1 µM,-1.62
O=C(O)CCc1nccc2c3ccccc3n(Cc3ccc(Br)c4ccccc34)c12,XDH,"enzyme activity, inhibitor, absorbance",10 µM,16.4
